Assay results from ChEMBL document CHEMBL2169822, “Discovery and optimization of 1,3,4-trisubstituted-pyrazolone derivatives as novel, potent, and nonsteroidal farnesoid X receptor (FXR) selective antagonists” (J Med Chem, 2012).
pEC50, pIC50: −log10 of the molar value. Calls of active or inactive are those of the source. The rule behind the calls is not given here.

Tests used:
[1] = (§1) Antagonist activity at GST-tagged human recombinant FXRalphaLBD expressed in Escherichia coli BL21 cells assessed as inhibition of CDCA-induced SRC-1 co-activator association by HTRF assay; type: functional
Outline: (§2)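 HTRF coactivator recruitment: 10 nM GST-human FXRαLBD (residues 238–473, E. coli BL21(DE3)), 0.83 nM anti-GST-Eu cryptate, 100 nM biotin-SRC1 peptide, 41.75 nM SA/XL665. Buffer was 50 mM Hepes pH 7.0, 125 mM KF, 0.125% CHAPS, 0.05% dry milk. Compound alone or with CDCA, 30 min at room temperature. Signal was 1000×(668/620 nm). Primary screen at 40 μM; IC50 as mean ± SE, three experiments.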

HEK-293T [2] = experiment: Agonist activity at FXRalpha/RXRalpha expressed in HEK293T cells co-expressing GAL4 DBD after 18 hrs by luciferase based transactivation assay; type: functional, cell-based; conditions: Homo sapiens
Outline: (§3)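 FXR transactivation in HEK293T cells transiently transfected with pcDNA3.1-FXRα, pcDNA3.1-RXRα, pGL3-FXRE-Luc and pRL-SV40 Renilla vector. Medium was replaced 6 h after transfection with medium holding compound at varied concentrations, with or without 20 μM CDCA, for 18 h. Read-out was dual-luciferase. Three independent experiments.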

[3] = Agonist activity at GST tagged human recombinant FXRalphaLBD expressed in Escherichia coli BL21 cells assessed as SRC-1 co-activator association at 40 uM after 30 mins by HTRF assay; type: functional; outline: as §2
[4] = Antagonist activity at GST-tagged human recombinant FXRalphaLBD expressed in Escherichia coli BL21 cells assessed as inhibition of CDCA-induced SRC-1 co-activator association at 40 uM by HTRF assay; type: functional; outline: as §2
BL21 = experiment: as §1; type: functional; outline: as §2
Mus musculus [5] = experiment: Reduction of serum triglyceride level in cholesterol-fed C57BL/6 mouse at 100 mg/kg, po after 10 days; type: functional; parameters: scale not given: the % may be the effect or the level left
Outline: (§4)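 Male C57BL/6 mice, 8–12 weeks old, were randomized into five groups of nine. Control mice had ground chow; the other groups had chow with 2% cholesterol. Compound (50 or 100 mg/kg) or reference (100 mg/kg) was suspended in 0.5% CMC-Na and given by oral gavage; control and vehicle mice got 0.5% CMC-Na. Serum and hepatic triglyceride and total cholesterol were measured.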

HEK-293T [6] = experiment: Antagonist activity at FXRalpha/RXRalpha expressed in HEK293T cells co-expressing GAL4 DBD assessed as inhibition of CDCA-induced transactivation at 50 uM after 18 hrs by luciferase reporter gene assay; type: functional, cell-based; conditions: Homo sapiens; outline: as §3
Mus musculus [7] = experiment: Reduction of hepatic triglyceride level in cholesterol-fed C57BL/6 mouse at 100 mg/kg, po after 10 days; type: functional; parameters: scale not given: the % may be the effect or the level left; outline: as §4
Mus musculus [8] = experiment: Reduction of hepatic cholesterol level in cholesterol-fed C57BL/6 mouse at 100 mg/kg, po after 10 days; type: functional; parameters: scale not given: the % may be the effect or the level left; outline: as §4
[9] = Agonist activity at GST tagged human recombinant FXRalphaLBD expressed in Escherichia coli BL21 cells assessed as SRC-1 co-activator association after 30 mins by HTRF assay; type: functional; conditions: BL21, 0.5 h
Outline: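 Human FXRα LBD (residues 238–473) expressed as GST fusion in E. coli BL21(DE3) (IPTG 0.2 mM, 20 °C 6 h), purified on glutathione resin then Superdex 75. 10 nM GST-FXRαLBD incubated with 0.83 nM anti-GST-Eu cryptate, 100 nM biotin-SRC1 peptide and 41.75 nM SA/XL665 in 50 mM Hepes pH 7.0, 125 mM KF, 0.125% CHAPS, 0.05% dry milk, 30 min room temperature. Signal read as 1000×(668/620 nm). Primary screen at 40 μM.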

Row | Compound | Activity [3] [%] | inhibition at 40 µM [4] [%] | further results
1 | CCCCCOc1ccc(/C=C2\C(=O)N(c3cccc(C(=O)O)c3)N=C2C)cc1OC | <5 | 55.4 | pIC50 [1]: 4.41; Activity (HEK-293T [2]): inactive
2 | CCOc1ccc(/C=C2\C(=O)N(c3ccccc3F)N=C2C)cc1OC | <5 | 5.5 | –
3 | C/C=C1\C(=O)C[C@H]2[C@@H]3CCC4=CC(=O)CC[C@]4(C)[C@H]3CC[C@]12C [GUGGULSTERONE] | – | – | pIC50 [1]: 4.05; inhibition (BL21): Dose-dependent effect; Activity (Mus musculus [5]): 53.7%; inhibition (HEK-293T [6]): Active; Activity (Mus musculus [7]): 45.1%; Activity (Mus musculus [8]): 26.3%
4 | COc1cc(/C=C2\C(=O)N(c3cccc(C(=O)O)c3)N=C2C)ccc1OCc1ccccc1 | <5 | 57.5 | pIC50 [1]: 4.47; Activity (HEK-293T [2]): inactive
5 | CCOc1ccc(/C=C2\C(=O)N(c3cc(C(F)(F)F)cc(C(F)(F)F)c3)N=C2C)cc1OC | <5 | < 5 | –
6 | CCOc1ccc(/C=C2\C(=O)N(c3cccc(C(F)(F)F)c3)N=C2C)cc1OC | <5 | < 5 | –
7 | CCOc1ccc(/C=C2\C(=O)N(c3cccc([N+](=O)[O-])c3)N=C2C)cc1OC | 29.2 | < 5 | –
8 | CCOc1ccc(/C=C2\C(=O)N(c3ccc(C(C)C)cc3)N=C2C)cc1OC | <5 | 7.7 | –
9 | CCOC(=O)c1cccc(N2N=C(C)/C(=C/c3ccc(OCC)c(OC)c3)C2=O)c1 | <5 | 9.4 | –
10 | CCOc1ccc(/C=C2\C(=O)N(c3ccc([N+](=O)[O-])cc3)N=C2C)cc1OC | 12.7 | 14.8 | –
11 | CC1=NN(c2cccc([N+](=O)[O-])c2)C(=O)/C1=C\c1ccc(C)s1 | <5 | < 5 | –
12 | CC1=NN(c2cccc(C(=O)O)c2)C(=O)/C1=C\C=C\c1ccccc1 | <5 | 32.1 | –
13 | COc1cc(/C=C2\C(=O)N(c3cccc(C(=O)OC(C)C)c3)N=C2C)ccc1O | <5 | 29.9 | –
14 | COc1cc(/C=C2\C(=O)N(c3cccc([N+](=O)[O-])c3)N=C2C(C)C)ccc1O | <5 | 26.4 | –
15 | CCOc1ccc(/C=C2\C(=O)N(c3cc(Cl)cc(Cl)c3)N=C2C)cc1OC | <5 | < 5 | –
16 | CC1=NN(c2ccc([N+](=O)[O-])cc2)C(=O)/C1=C(/C)c1ccc(Cl)cc1 | <5 | 16.8 | –
17 | COc1cc(/C=C2\C(=O)N(c3cccc(C(=O)O)c3)N=C2C)ccc1O | 6.4 | < 5 | –
18 | COc1ccc(/C=C2\C(=O)N(c3cccc([N+](=O)[O-])c3)N=C2C)c2ccccc12 | <5 | 22.7 | –
19 | COc1cc(/C=C2\C(=O)N(c3cccc(C(=O)O)c3)N=C2C)ccc1OC(C)C | <5 | < 5 | –
20 | CC1=NN(c2ccccc2)C(=O)/C1=C\c1ccccc1 | <5 | 23.1 | –
21 | CCOc1ccc(/C=C2\C(=O)N(c3ccc(Cl)c(Cl)c3)N=C2C)cc1OC | <5 | 7.3 | –
22 | CCOc1ccc(/C=C2\C(=O)N(c3ccc(C(F)(F)F)cc3)N=C2C)cc1OC | <5 | 9.5 | –
23 | CC1=NN(c2cccc(C(=O)O)c2)C(=O)/C1=C\c1ccc(O)c(O)c1 | <5 | 17.4 | –
24 | CC1=NN(c2ccccc2)C(=O)/C1=C\c1ccc(Br)cc1 | <5 | 72.6 | pIC50 [1]: 5.00; Activity (HEK-293T [2]): inactive
25 | CCOc1ccc(/C=C2\C(=O)N(c3c(F)c(F)c(F)c(F)c3F)N=C2C)cc1OC | <5 | 43.6 | pIC50 [1]: 4.09; Activity (HEK-293T [2]): inactive
26 | CCOc1ccc(/C=C2\C(=O)N(c3cccc(C(=O)O)c3)N=C2C)cc1OC | 9 | 48.5 | pIC50 [1]: 4.16
27 | C[C@H](CCC(=O)O)[C@H]1CC[C@H]2[C@@H]3[C@H](O)C[C@@H]4C[C@H](O)CC[C@]4(C)[C@H]3CC[C@]12C [CHENODIOL] | – | – | pEC50 [9]: 4.90
